Assay results reported in ChEMBL document CHEMBL4270594, “Design, synthesis and pharmacological evaluation of new 3-(1H-benzimidazol-2-yl)quinolin-2(1H)-one derivatives as potential antitumor agents” (Eur J Med Chem, 2018).
pIC50: −log10 of the molar value. The source made the active and inactive calls. The calls are words filed in the database; no cut-off is given here.

How the values were obtained:
[1] = system: NCI-H460; assay: Cytotoxicity against human NCI-H460 cells after 48 hrs by MTT assay; assay type: functional, cell-based; settings: NCI-H460, 48 h
How it was run: (§1)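 MTT cytotoxicity assay run against HepG2 and BEL-7404 liver cancer, SK-OV-3 ovarian, NCI-H460 large-cell lung cancer and HL-7702 normal liver cells. 5-fluorouracil and cisplatin served as positive controls. IC50 is given as mean ± SD of three repeat experiments.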

[2] = system: BEL-7404 tumor cell line; assay: Cytotoxicity against human Bel7404 cells after 48 hrs by MTT assay; assay type: functional, cell-based; settings: BEL-7404, 48 h; how it was run: as §1
[3] = system: SK-OV-3; assay: Cytotoxicity against human SKOV3 cells after 48 hrs by MTT assay; assay type: functional, cell-based; settings: SK-OV-3, 48 h; how it was run: as §1
[4] = system: L02; assay: Cytotoxicity against human HL-7702 cells after 48 hrs by MTT assay; assay type: cell-based; settings: L02, 48 h; how it was run: as §1
[5] = system: HepG2; assay: Cytotoxicity against human HepG2 cells after 48 hrs by MTT assay; assay type: functional, cell-based; settings: HepG2, 48 h; how it was run: as §1
[6] = system: BEL-7404 tumor cell line; assay: Antitumor activity against human Bel7404 cells xenografted in Balb/c nude mouse assessed as tumor growth inhibition at 25 mg/kg/2 days, ip for 20 days measured on day 21 post last dose relative to control; assay type: functional; settings: BEL-7404, ip, read-out: TGI
[7] = system: BEL-7404 tumor cell line; assay: Antitumor activity against human Bel7404 cells xenografted in Balb/c nude mouse assessed as relative tumor volume increment rate at 25 mg/kg/2 days, ip for 20 days measured on day 21 post last dose relative to control; assay type: functional
[8] = system: HepG2; assay: Upregulation of p53 protein expression in human HepG2 cells at 10 uM after 12 hrs by Western blot analysis; assay type: functional, cell-based

Row | SMILES | pIC50 [1] | pIC50 [2] | pIC50 [3] | pIC50 [4] | pIC50 [5] | inhibition in vivo at 25 mg/kg [6] | T/C [7] | Activity [8]
1 | Cc1ccc2[nH]c(=O)c(-c3nc4cc(C)c(C)cc4[nH]3)cc2c1 | < 4.00 | < 4.00 | < 4.00 | < 4.00 | < 4.00 |  |  | 
2 | COc1ccc2[nH]c(=O)c(-c3nc4cc(F)ccc4[nH]3)cc2c1 | < 4.00 | < 4.00 | < 4.00 | < 4.00 | < 4.00 |  |  | 
3 | O=c1[nH]cc(F)c(=O)[nH]1 [FLUOROURACIL] |  | 4.40 |  |  |  | 34.5% | 56.1% | 
4 | O=c1[nH]c2ccccc2cc1-c1nc2cc([N+](=O)[O-])ccc2[nH]1 | < 4.00 | < 4.00 | < 4.00 | < 4.00 | < 4.00 |  |  | 
5 | Cc1ccc2[nH]c(=O)c(-c3nc4cc(Br)ccc4[nH]3)cc2c1 | < 4.00 | < 4.00 | < 4.00 | < 4.00 | < 4.00 |  |  | 
6 | Cc1cc2nc(-c3cc4ccccc4[nH]c3=O)[nH]c2cc1C | < 4.00 | < 4.00 | < 4.00 | < 4.00 | < 4.00 |  |  | 
7 | COc1ccc2[nH]c(=O)c(-c3nc4cc(Br)ccc4[nH]3)cc2c1 | < 4.00 | < 4.00 | < 4.00 | < 4.00 | < 4.00 |  |  | 
8 | COc1ccc2[nH]c(=O)c(-c3nc4ccccc4[nH]3)cc2c1 | < 4.00 | < 4.00 | < 4.00 | < 4.00 | < 4.00 |  |  | 
9 | O=c1[nH]c2cc3c(cc2cc1-c1nc2ccccc2[nH]1)OCO3 | < 4.00 | < 4.00 | 4.49 | < 4.00 | 4.59 |  |  | 
10 | COc1ccc2[nH]c(=O)c(-c3nc4cc([N+](=O)[O-])ccc4[nH]3)cc2c1 | < 4.00 | < 4.00 | < 4.00 | < 4.00 | < 4.00 |  |  | 
11 | O=c1[nH]c2ccccc2cc1-c1nc2ccccc2[nH]1 | < 4.00 | < 4.00 | 4.86 | < 4.00 | 4.53 |  |  | inactive
12 | Cc1cc2nc(-c3cc4cc5c(cc4[nH]c3=O)OCO5)[nH]c2cc1C | 4.62 | 4.80 | 4.97 | < 4.00 | 4.73 |  |  | 
13 | O=c1[nH]c2cc3c(cc2cc1-c1nc2cc(F)ccc2[nH]1)OCO3 | < 4.00 | 4.99 | < 4.00 | < 4.00 | 4.91 |  |  | 
14 | O=c1[nH]c2ccccc2cc1-c1nc2cc(F)ccc2[nH]1 | 4.62 | 4.56 | 4.74 | < 4.00 | 4.82 |  |  | 
15 | Cc1ccc2[nH]c(=O)c(-c3nc4cc([N+](=O)[O-])ccc4[nH]3)cc2c1 | < 4.00 | < 4.00 | < 4.00 | < 4.00 | < 4.00 |  |  | 
16 | O=c1[nH]c2cc3c(cc2cc1-c1nc2cc(Br)ccc2[nH]1)OCO3 | < 4.00 | < 4.00 | < 4.00 | < 4.00 | < 4.00 |  |  | 
17 | Cc1ccc2[nH]c(=O)c(-c3nc4cc(F)ccc4[nH]3)cc2c1 | < 4.00 | < 4.00 | < 4.00 | < 4.00 | < 4.00 |  |  | 
18 | Cc1ccc2[nH]c(=O)c(-c3nc4cc(Cl)ccc4[nH]3)cc2c1 | 4.44 | 4.41 | 4.48 | < 4.00 | 4.58 |  |  | 
19 | COc1ccc2[nH]c(=O)c(-c3nc4cc(Cl)ccc4[nH]3)cc2c1 | < 4.00 | < 4.00 | < 4.00 | < 4.00 | < 4.00 |  |  | 
20 | O=c1[nH]c2ccccc2cc1-c1nc2cc(Br)ccc2[nH]1 | 4.77 | 4.84 | 4.94 | < 4.00 | 4.97 |  |  | 
21 | COc1ccc2[nH]c(=O)c(-c3nc4cc(C)c(C)cc4[nH]3)cc2c1 | < 4.00 | < 4.00 | < 4.00 | < 4.00 | < 4.00 |  |  | 
22 | Cc1ccc2[nH]c(=O)c(-c3nc4ccccc4[nH]3)cc2c1 | < 4.00 | < 4.00 | < 4.00 | < 4.00 | < 4.00 |  |  | 
23 | O=c1[nH]c2cc3c(cc2cc1-c1nc2cc([N+](=O)[O-])ccc2[nH]1)OCO3 | < 4.00 | < 4.00 | < 4.00 | < 4.00 | < 4.00 |  |  | 
